Data published in ChEMBL document CHEMBL4219084, “Design, synthesis and biological assessment of N-adamantyl, substituted adamantyl and noradamantyl phthalimidines for nitrite, TNF-α and angiogenesis inhibitory activities” (Bioorg Med Chem, 2018).

What was measured:
RAW264.7 [1] = assay: Antiinflammatory activity in mouse RAW264.7 cells assessed as reduction in LPS-induced TNFalpha production by measuring TNFalpha levels at 30 uM pretreated for 1 hr followed by LPS-challenge measured after 20 to 24 hrs by ELISA relative to control; format: functional; set-up: scale not given: the % may be the effect or the level left
Summary of the method: (§1)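 RAW 264.7 cells in DMEM with 10% FBS and penicillin/streptomycin, 37 °C, 5% CO2, seeded at 200×10^3 per well in 24-well plates. Media replaced at 24 h. Compound in DMSO (0.5% final) added 2 h later, then LPS 60 ng/ml 1 h after that. Media collected 20–24 h after LPS. 3–4 wells per concentration, expressed as % of DMSO vehicle control (mean ± SE).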

[2] = Cytotoxicity against LPS-induced mouse RAW264.7 cells assessed as cell viability at 30 uM pretreated for 1 hr followed by LPS-challenge measured after 20 to 24 hrs by CellTiter 96 aqueous non-radioactive cell proliferation assay; format: cell-based; conditions: LPS-induced RAW264.7 cells, read-out: Activity; summary of the method: as §1
Danio rerio [3] = species: Danio rerio; assay: Antiangiogenic activity in 24 hrs post fertilized zebra fish embryo harboring fli1:EGFP assessed as number of intersegmental vessel at 10 ug/ml after 24 hrs by fluorescence microscopic analysis; format: functional
Summary of the method: (§2)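 fli1:EGFP transgenic zebrafish embryos, identified by fluorescence, manually dechorionated at 24 h post fertilization and placed in plates with compound diluted in tank water, vehicle controls alongside. After 24 h exposure, embryos anaesthetized with 0.1% tricaine and intersegmental vessels scored for length (µm) and number. Values given as mean ± S.E.M.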

RAW264.7 [4] = assay: Antiinflammatory activity in mouse RAW264.7 cells assessed as reduction in LPS-induced nitrite production by measuring nitrite levels at 30 uM pretreated for 1 hr followed by LPS-challenge measured after 20 to 24 hrs by Griess assay relative to control; format: functional; set-up: scale not given: the % may be the effect or the level left; summary of the method: as §1
Danio rerio [5] = species: Danio rerio; assay: Antiangiogenic activity in 24 hrs post fertilized zebra fish embryo harboring fli1:EGFP assessed as intersegmental vessel length at 10 ug/ml after 24 hrs by fluorescence microscopic analysis; format: functional; summary of the method: as §2
Danio rerio [6] = species: Danio rerio; assay: Toxicity in 24 hrs post fertilized zebra fish embryo harboring fli1:EGFP at >50 ug/ml; format: organism-based; conditions: zebrafish, in vivo
Danio rerio [7] = species: Danio rerio; assay: Antiangiogenic activity in 24 hrs post fertilized zebra fish embryo harboring fli1:EGFP assessed as intersegmental vessel length after 24 hrs by fluorescence microscopic analysis; format: functional, organism-based; summary of the method: as §2
Danio rerio [8] = species: Danio rerio; assay: Antiangiogenic activity in 24 hrs post fertilized zebra fish embryo harboring fli1:EGFP assessed as number of intersegmental vessel at 5 ug/ml after 24 hrs by fluorescence microscopic analysis; format: functional; summary of the method: as §2
Danio rerio [9] = species: Danio rerio; assay: Toxicity in 24 hrs post fertilized zebra fish embryo harboring fli1:EGFP at >5 ug/ml; format: organism-based; conditions: zebrafish, in vivo
Danio rerio [10] = species: Danio rerio; assay: Antiangiogenic activity in 24 hrs post fertilized zebra fish embryo harboring fli1:EGFP assessed as intersegmental vessel length at 5 ug/ml after 24 hrs by fluorescence microscopic analysis; format: functional; summary of the method: as §2
[11] = Solubility of the compound in DMEM media at 30 uM; format: physicochemical

Row | solubility [11] | Compound | Activity (RAW264.7 [1]) [%] | viability at 30 µM [2] [%] | Activity (Danio rerio [3]) | Activity (RAW264.7 [4]) [%] | Activity (Danio rerio [5]) [um] | Activity (Danio rerio [6]) | Activity (Danio rerio [7]) | Activity (Danio rerio [8]) | Activity (Danio rerio [9]) | Activity (Danio rerio [10]) [um]
1 |  | O=C1c2ccccc2CN1C12CC3CC(CC(O)(C3)C1)C2 | 80 | 98 | 19.5 | 101 | 105.1 |  |  |  |  | 
2 |  | Nc1cccc2c1CN(C1C3CC4CC(C3)CC1C4)C2=O (stereo not drawn) | 101 | 99 | 14 | 72 | 42.1 | Toxic | Dose-dependent effect |  |  | 
3 |  | O=C1c2cccc([N+](=O)[O-])c2CN1C1C2CC3CC(C2)CC1C3 (stereo not drawn) | 65 | 82 |  | 9.2 |  |  |  | 14.6 | Toxic | 48.2
4 |  | CC(N1Cc2ccccc2C1=O)C12CC3CC(CC(C3)C1)C2 (stereo not drawn) | 55 | 82 |  | 52 |  |  |  |  |  | 
5 |  | O=C1c2ccccc2CN1C1C2CC3CC(C2)CC1C3 (stereo not drawn) | 58 | 75 |  | 62 |  |  |  |  |  | 
6 |  | O=C1c2cccc([N+](=O)[O-])c2CN1CC12CC3CC(CC(C3)C1)C2 | 77 | 92 |  | 55 |  |  |  |  |  | 
7 |  | CC(N1Cc2c(cccc2[N+](=O)[O-])C1=S)C12CC3CC(CC(C3)C1)C2 (stereo not drawn) | 96 | 83 | 22 | 11.5 | 86.4 |  |  |  |  | 
8 |  | O=C1c2ccccc2CN1C12CC3CC(CC1C3)C2 | 52 | 74 |  |  |  |  |  |  |  | 
9 |  | O=C1c2cccc([N+](=O)[O-])c2CN1C12CC3CC(CC1C3)C2 | 90 | 92 | 8.6 | 49 | 42.8 | Toxic | Dose-dependent effect |  |  | 
10 | Insoluble | O=C1c2cccc([N+](=O)[O-])c2CN1C12CC3CC(CC(C3)C1)C2 | 86 | 114 |  | 40 |  |  |  |  |  | 
11 |  | O=C1c2ccccc2CN1CC12CC3CC(CC(C3)C1)C2 | 59 | 81 | 18.2 | 50 | 83.1 |  |  |  |  | 
12 |  | O=C1c2cccc([N+](=O)[O-])c2CN1C12CC3CC(CC(O)(C3)C1)C2 | 91 | 107 |  | 94 |  |  |  |  |  | 
13 | Insoluble | S=C1c2ccccc2CN1C12CC3CC(CC1C3)C2 | 85 | 94 |  |  |  |  |  |  |  | 
14 | Insoluble | CC(N1Cc2ccccc2C1=S)C12CC3CC(CC(C3)C1)C2 (stereo not drawn) | 90 | 84 |  | 52 |  |  |  |  |  | 
15 |  | CC(N1Cc2c(cccc2[N+](=O)[O-])C1=O)C12CC3CC(CC(C3)C1)C2 (stereo not drawn) | 72 | 81 |  | 35 |  |  |  |  |  | 
